Screening data from PubChem.
APJ agonist = agonists of human APJ apelin receptor | CHO-K1 APJ PathHunter beta-arrestin, luminescence; 0% DMSO wells, 100% apelin | activation, % at 20 µM | actives 0.11% (n = 330,000);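 active = activation more than six SD over the plate average, tested at 20 µM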;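 also: 0% = DMSO alone and 100% = apelin-13 at 10 nM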
Target sequence (P35414 whole entry, looked up): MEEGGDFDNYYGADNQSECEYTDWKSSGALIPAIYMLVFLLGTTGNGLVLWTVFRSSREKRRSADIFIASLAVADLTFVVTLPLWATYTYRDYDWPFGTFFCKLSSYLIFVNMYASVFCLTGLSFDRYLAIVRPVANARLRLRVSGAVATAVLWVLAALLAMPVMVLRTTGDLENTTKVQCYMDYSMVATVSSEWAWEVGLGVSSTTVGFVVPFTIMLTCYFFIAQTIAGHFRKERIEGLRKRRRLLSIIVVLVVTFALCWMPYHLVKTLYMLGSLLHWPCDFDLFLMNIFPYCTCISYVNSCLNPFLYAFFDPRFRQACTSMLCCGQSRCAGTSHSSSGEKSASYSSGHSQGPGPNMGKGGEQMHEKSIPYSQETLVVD
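assay system = CHO-K1 APJ beta-arrestin complementation cell line | input = cell density 1000 per well | dosing = compound 20 µM once, DMSO 1% | timing = compound 90 min 25 °C, reagent 1 h | measured by = luminescence from split beta-galactosidase complementation, Galacton Star/Emerald II substrate | read-out basis = APJ agonist activity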
CXCR6 block = CXCR6 (human) receptor inhibition; O00574; CHO-K1 PathHunter CXCR6 beta-arrestin, luminescence; inhibition, % at 20 µM; actives 0.36% (n = 360,000); AID 602244; in the data active = inhibition above about 34%, passing the limit was not always enough;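 also: antagonist mode with CXCL16 agonist at 10 nM final; 0% = 10 nM CXCL16 with DMSO and 100% = unstimulated wells without agonist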
APJ antag = APJ receptor antagonism; actives 0.32% (n = 330,000); inhibition, % at 20 µM; CHO-K1 APJ beta-arrestin complementation, luminescence;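 active = inhibition above about 40% at 20 µM, limit read from the data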;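 also: cells challenged with 10 nM apelin-13 agonist together with compound; plate controls were apelin-13 plus DMSO wells for no effect and DMSO wells lacking apelin-13 for full effect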
EBI2 block = EBI2 (human) antagonism | EBI2 beta-arrestin recruitment, luminescence, 7a,25-OHC stimulated | inhibition, % at 5 µM | actives 0.81% (n = 360,000); in the data active = inhibition above about 38%;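 also: enzyme fragment complementation signal reports receptor beta-arrestin coupling in cells; 0% = agonist plus DMSO wells and 100% = wells without agonist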
CCR6 antagonist = antagonists of human CCR6 receptor | P51684 | CHO-K1 CCR6 PathHunter beta-arrestin, luminescence, CCL20-stimulated | inhibition, % at 20 µM | actives 0.49% (n = 340,000) | AID 493098;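 active = compounds whose inhibition of the agonist-driven luminescence signal at 20 µM reaches about 50%, limit read from the data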;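 also: cells stimulated with CCL20 at 14 nM final; plate controls were DMSO with CCL20 for no effect and DMSO without agonist for full effect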
EBI2 antag conf = confirmation of human EBI2 receptor antagonists | shares compounds with EBI2 block | EBI2 beta-arrestin luminescence, 7a,25-OHC antagonism | inhibition, % at 5 µM | actives 29% (n = 2,400);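 active = inhibition of at least 50%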
EBI2 ag = counter-screen for EBI2 antagonists: EBI2 agonist activity. EBI2-expressing cells, agonist mode, luminescence, 60 min; 0% vehicle, 100% 7α,25-dihydroxycholesterol control. 2,400 tested, under 10 active. activation, % at 5 µM. shares compounds with EBI2 block. AID 652000;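 active = activation of at least 50%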
bGal counter = counter-screen for EBI2 antagonists: E. coli beta-galactosidase inhibition | AID 652176 | inhibition, % at 5 µM | shares compounds with EBI2 block | actives 1% (n = 2,400) | purified beta-galactosidase, luminescent Galacton Star, 15 min;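 active = replicate-average signal at least 3 plate SD below neutral wells, shown as high inhibition, flagging enzyme-inhibiting false positives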;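 also: 0% = DMSO wells with enzyme and 100% = wells lacking enzyme; higher means stronger loss of beta-gal luminescence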
Numbers without * were called inactive; x = no result given. Compounds with a hit are over-represented: about 1.5% of the library has one in this group of screens.

SMILES	APJ agonist	CXCR6 block	APJ antag	EBI2 block	CCR6 antagonist	EBI2 antag conf	EBI2 ag	bGal counter
CCN1CCN(C(=O)/C=C/c2ccc([N+](=O)[O-])cc2)CC1	1	-10	-15	74*	-6	38	2	4
O=C(/C=C/c1ccccc1)N1CCC(Cc2ccccc2)CC1	-2	-11	-4	90*	9	77*	-1	-20
Cn1c(N)c(C(=O)CNC2CCCCC2)c(=O)n(C)c1=O	1	-1	-5	-8	3	x	x	x
O=C(c1cc2ccccc2o1)N1CCN(Cc2nc3ccccc3s2)CC1	x	-3	x	68*	x	55*	0	-1
O=C(O)C1CCN(S(=O)(=O)c2ccc(N3CCCC3C(=O)O)c([N+](=O)[O-])c2)CC1 (configuration not stated)	-1	0	8	-9	2	x	x	x
OC(COc1ccc(Br)cc1)CN1CCC(Cc2ccccc2)CC1 (configuration not stated)	-1	-5	4	61*	3	46	2	-1
CCCOC(=O)c1ccc(NC(=O)CSC2=Nc3ccccc3C3CC=NN23)cc1 (configuration not stated)	-3	11	6	40*	2	5	0	-10
COc1ccc(C(=O)N2CCN(S(=O)(=O)c3ccc(C)cc3C)CC2)cc1OC	1	-3	13	48*	-1	51*	2	7
C=C1C(=O)O[C@@H]2[C@H]1CC[C@H](C)[C@]1(O)CCC(=O)[C@@]21C	-4	-6	9	-2	5	x	x	x
COc1ccc(C(=O)CN2CC(C)SC2=Nc2ccc(Cl)cc2)cc1 (configuration not stated)	0	0	18	44*	24	27	0	5
Cc1ccc(CS(=O)(=O)c2cn(CC(=O)Nc3ccon3)c3ccccc23)cc1	1	-5	4	1	4	x	x	x
Nc1c(Cl)cc(C2=NCCn3nc4cc(C(F)(F)F)ccc4c32)cc1Cl	-2	-3	10	49*	2	23	-1	-8
O=C(NCc1ccc(Cl)cc1)C1CCN(S(=O)(=O)c2cc([N+](=O)[O-])ccc2Cl)CC1	2	-7	7	47*	-8	39	2	-4
COc1ccc(CCC(=O)N2CCN(S(=O)(=O)c3ccc(OC(F)(F)F)cc3)CC2)cc1	-1	5	-1	54*	5	28	-1	-13
C(=C\c1ccccc1)/CN1CCN(C(CCc2ccccc2)c2nnnn2C2CCCC2)CC1 (configuration not stated)	x	10	x	51*	x	31	4	12
COc1ccc(N2CCN(C(=O)c3cc(-c4ccc(F)cc4)[nH]c3C)CC2)cc1	-1	13	-1	93*	0	62*	2	9
O=C(Cc1ccc(Cl)cc1)Nc1ccc(-c2nnc(-c3ccco3)o2)cc1	1	1	-10	-3	10	x	x	x
O=C(CSc1nnc(C23CC4CC(CC(C4)C2)C3)o1)Nc1ccc(N2CCOCC2)c(Cl)c1	2	2	-12	58*	-6	19	-2	-7
Cc1cc(C)c2cc(C(=O)N3CCN(c4ncccc4C(F)(F)F)CC3)[nH]c2c1	-4	-6	2	77*	2	46	0	-9
O=C(/C=C/c1ccc(Cl)cc1Cl)N1CCN(c2ccccc2[N+](=O)[O-])CC1	3	4	-3	82*	4	62*	1	3
Cc1ccc(-c2nnc(/C=C/c3ccccc3)o2)cc1	-1	0	-9	49*	12	30	-1	-14
Cc1ccc(C2=CC(=O)C[C@H](c3ccc4c(c3)OCO4)C2)cc1	-1	4	2	48*	18	37	1	10
COc1ccc([C@H]2CC(=O)C=C(c3ccc4cc[nH]c4c3)C2)cc1	-1	-3	6	49*	18	36	0	6
COc1ccc(C(=O)N/C(=C/c2ccccc2F)C(=O)NCCN2CCOCC2)cc1OC	9	0	19	-3	13	x	x	x
Cc1c(-n2c(O)c(C3=c4ccccc4=NC3=O)sc2=O)c(=O)n(-c2ccccc2)n1C	-2	-5	-37	-7	-1	x	x	x
SMILES	APJ agonist	CXCR6 block	APJ antag	EBI2 block	CCR6 antagonist	EBI2 antag conf	EBI2 ag	bGal counter
O=C(COC(=O)c1cc([N+](=O)[O-])ccc1N1CCOCC1)c1ccc(OC(F)F)cc1OC(F)F	-4	16	18	44*	17	18	0	8
O=C(CC[C@H]1O[C@@H](n2ccc(=O)[nH]c2=O)[C@H](O)[C@@H]1O)NCCN1CCOCC1	x	0	x	-2	x	x	x	x
CCOC(=O)NC(=O)/C(C#N)=N/Nc1ccc(F)cc1	-6	-1	18	78*	6	11	1	-14
COc1ccccc1C(=O)N1CCN(C(=O)c2oc3c(C)c(C)ccc3c2C)CC1	x	-16	x	51*	x	43	0	-20
CC1=C(C(=O)N(C)C)CC(CC(=O)NCCCCc2ccccc2)C(=O)N1CCCN1CCCC1=O (configuration not stated)	x	2	x	-8	x	x	x	x
COc1ccc(CN2C(=O)CN(S(C)(=O)=O)CC2(C)C(=O)Nc2c(C)cccc2C)cc1 (configuration not stated)	x	x	x	2	x	x	x	x
CSc1cccc(CN2CCCC(C(=O)Nc3cccc(-n4cccn4)c3)C2)c1 (configuration not stated)	-2	9	-2	8	9	x	x	x
O=C(CCCNC(=O)c1ccc(Cl)cc1)Nc1ccc(F)c(S(=O)(=O)N2CCOCC2)c1	-2	-1	14	-7	22	x	x	x
COc1ccc(C)cc1S(=O)(=O)N1CCN(C/C=C/c2ccccc2)CC1	-2	-2	14	14	0	x	x	x
CCc1ccc(CNC(=O)C2CCN(S(=O)(=O)N3CCC4(CC3)OCCO4)CC2)cc1	0	2	-8	47*	5	22	0	12
CCn1c(SCC(=O)N/N=C/c2ccccc2OCC(=O)O)nnc1-c1ccc(C)cc1	-6	-4	2	-15	8	x	x	x
CC(c1nc2ccccc2c(=O)[nH]1)N1CCCN(S(=O)(=O)c2ccc(F)cc2)CC1 (configuration not stated)	-2	-21	-10	26	-4	x	x	x
Cc1ccccc1C(OCC(O)CN1CCC(C(N)=O)CC1)c1ccccc1 (configuration not stated)	-2	-1	9	-4	18	x	x	x
COc1ccc(-c2cn3nc(SCC(=O)NCC4CCCO4)ccc3n2)cc1 (configuration not stated)	0	-2	22	67*	1	38	-1	-17
CCOC(=O)N1CCC(NC(=O)c2cc(C(=O)Nc3ccc(OC)c(OC)c3)ccc2CO)CC1	-4	-5	-1	-6	1	x	x	x
Cc1ccc(C(=O)NC(C(=O)OCc2cn3cc(Cl)ccc3n2)C(C)C)cc1 (configuration not stated)	-2	4	-8	1	8	x	x	x
